Data taken from ChEMBL document CHEMBL4411270, “Discovery of Nonquinone Substrates for NAD(P)H: Quinone Oxidoreductase 1 (NQO1) as Effective Intracellular ROS Generators for the Treatment of Drug-Resistant Non-Small-Cell Lung Cancer” (J Med Chem, 2018).
Activity calls are given as the source filed them. No cut-off for these calls is given here.

Key:
[1] = Cardiotoxicity in nude mouse xenografted with human A549/TR cells expressing NQO1 assessed as lactate dehydrogenase level at 15 to 30 mg/kg, iv treated every other day for 3 weeks by hematoxylin and eosin staining based optical microscopic analysis; type: toxicity, organism-based; settings: in vivo, 504 h
Method in brief: (§1)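 Nude mice bearing A549/Taxol xenografts given saline, 15 or 30 mg/kg by tail-vein injection every other day, or Taxol 2 mg/kg, for 3 weeks. Mice then euthanized. Major organs examined by H&E staining. Blood collected for biochemistry: TP, ALB, GLB, AST, BUN, LDH.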

A549/TR [2] = assay: Induction of apoptosis in human A549/TR cells expressing NQO1 assessed as early apoptotic cells at 10 uM treated post DIC addition and measured after 24 hrs by Annexin V-FITC/propidium iodide based flow cytometric analysis (reference value: 0.43%); type: functional
Method in brief: (§2)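 A549/Taxol cells exposed 24 h to 1, 5 or 10 µM. The 10 µM arms included pretreatment with 50 µM dicoumarol or 10 mM N-acetylcysteine. Cells stained with Annexin V-FITC and propidium iodide, and populations quantified by flow cytometry.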

[3] = Hepatotoxicity in nude mouse xenografted with human A549/TR cells expressing NQO1 assessed as albumin level at 15 to 30 mg/kg, iv treated every other day for 3 weeks by hematoxylin and eosin staining based optical microscopic analysis; type: toxicity, organism-based; settings: in vivo, 504 h; method in brief: as §1
A549/TR [4] = assay: Induction of apoptosis in human A549/TR cells expressing NQO1 assessed as increase in cleaved p53 level up to 10 uM treated post NAC addition by Western blot analysis; type: functional, cell-based
Method in brief: (§3)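 A549/Taxol cells treated with graded concentrations up to 10 µM, with or without pretreatment with 50 µM dicoumarol or 10 mM N-acetylcysteine. Cells then harvested, washed in cold PBS and trypsinized. Lysates probed by Western blot for cleaved PARP and p53.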

A549/TR [5] = assay: Induction of apoptosis in human A549/TR cells expressing NQO1 assessed as late apoptotic cells at 5 uM after 24 hrs by Annexin V-FITC/propidium iodide based flow cytometric analysis (reference value: 2.49%); type: functional; method in brief: as §2
A549/TR [6] = assay: Induction of apoptosis in human A549/TR cells expressing NQO1 assessed as necrotic cells at 10 uM after 24 hrs by Annexin V-FITC/propidium iodide based flow cytometric analysis (reference value: 3.91%); type: functional; method in brief: as §2
A549/TR [7] = assay: Induction of apoptosis in human A549/TR cells expressing NQO1 assessed as viable cells at 10 uM treated post NAC addition and measured after 24 hrs by Annexin V-FITC/propidium iodide based flow cytometric analysis (reference value: 93.16%); type: functional; settings: read-out: Activity; method in brief: as §2
[8] = molecular target: NAD(P)H dehydrogenase [quinone] 1 (Homo sapiens) (UniProt P15559); assay: Substrate activity at recombinant human NQO1 assessed as reduction in PARP-1 hyperactivation by measuring PAR accumulation at 10 uM after 60 mins by western blot analysis
NAD(P)H dehydrogenase [quinone] 1 (Homo sapiens), sequence (P15559 whole entry): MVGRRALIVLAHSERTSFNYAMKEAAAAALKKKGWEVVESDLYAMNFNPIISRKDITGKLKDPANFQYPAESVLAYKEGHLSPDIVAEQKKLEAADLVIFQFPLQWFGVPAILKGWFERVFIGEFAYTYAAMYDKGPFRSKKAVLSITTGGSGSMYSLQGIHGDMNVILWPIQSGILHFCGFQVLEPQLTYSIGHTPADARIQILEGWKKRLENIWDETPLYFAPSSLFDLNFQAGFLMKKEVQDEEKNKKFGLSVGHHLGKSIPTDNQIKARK
Method in brief: (§4)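 A549/Taxol cells treated with compound at 10 µM, with or without 50 µM DIC or 10 mM NAC pretreatment, harvested at indicated times; PAR formation by Western blot, plus intracellular ATP and NAD+ levels.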

A549/TR [9] = assay: Induction of apoptosis in human A549/TR cells expressing NQO1 assessed as increase in cleaved PARP level by Western blot analysis; type: functional, cell-based; method in brief: as §3
[10] = molecular target: NAD(P)H dehydrogenase [quinone] 1 (Homo sapiens) (UniProt P15559); assay: Substrate activity at recombinant human NQO1 assessed as reduction in PARP-1 hyperactivation by measuring depletion of NAD+ level at 10 uM measured up to 300 mins; method in brief: as §4
A549/TR [11] = assay: Induction of apoptosis in human A549/TR cells expressing NQO1 assessed as increase in cleaved PARP level up to 10 uM treated post DIC addition by Western blot analysis; type: functional, cell-based; method in brief: as §3
[12] = Hepatotoxicity in nude mouse xenografted with human A549/TR cells expressing NQO1 assessed as aspartate aminotransferase level at 15 to 30 mg/kg, iv treated every other day for 3 weeks by hematoxylin and eosin staining based optical microscopic analysis; type: toxicity, organism-based; settings: in vivo, 504 h; method in brief: as §1
[13] = Hepatotoxicity in nude mouse xenografted with human A549/TR cells expressing NQO1 at 15 to 30 mg/kg, iv treated every other day for 3 weeks by hematoxylin and eosin staining based optical microscopic analysis; type: toxicity, organism-based; settings: in vivo, 504 h; method in brief: as §1
[14] = Nephrotoxicity in nude mouse xenografted with human A549/TR cells expressing NQO1 assessed as blood urea nitrogen level at 15 to 30 mg/kg, iv treated every other day for 3 weeks […]; type: toxicity, organism-based; settings: in vivo, 504 h
Method in brief: (§5)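 A549/Taxol xenograft nude mice dosed by tail-vein injection at 15 or 30 mg/kg every other day for three weeks; saline vehicle group. Afterwards mice were euthanized, major organs H&E stained, and blood taken for biochemistry (TP, ALB, GLB, AST, BUN, LDH); tumor tissue assayed for ROS and GSH.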

[15] = Nephrotoxicity in nude mouse xenografted with human A549/TR cells expressing NQO1 at 15 to 30 mg/kg, iv treated every other day for 3 weeks by hematoxylin and eosin staining based optical microscopic analysis; type: toxicity, organism-based; settings: in vivo, 504 h; method in brief: as §5
[16] = molecular target: NAD(P)H dehydrogenase [quinone] 1 (Homo sapiens) (UniProt P15559); assay: Substrate activity at DIC pretreated recombinant human NQO1 assessed as reduction in PARP-1 hyperactivation by measuring depletion of ATP level at 10 uM measured up to 300 mins; method in brief: as §4
[17] = molecular target: NAD(P)H dehydrogenase [quinone] 1 (Homo sapiens) (UniProt P15559); assay: Substrate activity at recombinant human NQO1 assessed as reduction in PARP-1 hyperactivation by measuring PAR accumulation at 10 uM by western blot analysis; method in brief: as §4
[18] = Cardiotoxicity in nude mouse xenografted with human A549/TR cells expressing NQO1 at 15 to 30 mg/kg, iv treated every other day for 3 weeks by hematoxylin and eosin staining based optical microscopic analysis; type: toxicity, organism-based; settings: in vivo, 504 h; method in brief: as §1
[19] = molecular target: NAD(P)H dehydrogenase [quinone] 1 (Homo sapiens) (UniProt P15559); assay: Substrate activity at recombinant human NQO1 assessed as induction of ROS generation at 1 to 10 uM after 3 hrs by DCF-DA staining based fluorescence laser scanning confocal microscopic analysis
Method in brief: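 A549/Taxol cells seeded at 1 x 10^6 per well, grown 24 h, treated with compound at 1 and 10 µM for 3 h (± pretreatment with 50 µM DIC or 10 mM NAC), loaded with 10 µM DCFH-DA 30 min at 37 °C, fixed in 4% formaldehyde 20 min, PBS washed, imaged by laser scanning confocal microscopy.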

Mus musculus = assay: Reduction of GSH level in nude mouse xenografted with human A549/TR cells expressing NQO1 at 15 to 30 mg/kg, iv treated every other day for 3 weeks; type: functional, organism-based; method in brief: as §5
A549/TR [20] = assay: Induction of apoptosis in human A549/TR cells expressing NQO1 assessed as necrotic cells at 10 uM treated post NAC addition and measured after 24 hrs by Annexin V-FITC/propidium iodide based flow cytometric analysis (reference value: 3.91%); type: functional; method in brief: as §2
A549/TR [21] = assay: Induction of apoptosis in human A549/TR cells expressing NQO1 assessed as necrotic cells at 5 uM after 24 hrs by Annexin V-FITC/propidium iodide based flow cytometric analysis (reference value: 3.91%); type: functional; method in brief: as §2
A549/TR [22] = assay: Induction of apoptosis in human A549/TR cells expressing NQO1 assessed as early apoptotic cells at 10 uM after 24 hrs by Annexin V-FITC/propidium iodide based flow cytometric analysis (reference value: 0.43%); type: functional; method in brief: as §2

- Activity [8]: inactive
- Activity [10]: Active
- Activity [16]: inactive
- Activity [17]: Active
- Activity [19]: Active
SMILES: N#Cc1nc2c(nc1C#N)-c1cc(F)c(F)cc1C2=O
- Activity [1]: Non-Toxic
- Activity (A549/TR [2]): 7.01%
- Activity [3]: Non-Toxic
- Activity (A549/TR [4]): Active
- Activity (A549/TR [5]): 9.28%
- Activity (A549/TR [6]): 4.71%
- viability at 10 µM (A549/TR [7]): 86.8%
- Activity (A549/TR [9]): Dose-dependent effect
- Activity (A549/TR [11]): Active
- Activity [12]: Non-Toxic
- Activity [13]: Non-Toxic
- Activity [14]: Non-Toxic
- Activity [15]: Non-Toxic
- Activity [18]: Non-Toxic
- Activity (Mus musculus): Active
- Activity (A549/TR [20]): 6.53%
- Activity (A549/TR [21]): 7.42%
- Activity (A549/TR [22]): 60.65%
